Reference: ChEMBL document CHEMBL1156515
Values belong to the compound of their own block, whether it stands above or below them. Active and inactive are the calls of the source. The rule behind the calls is not given here.

How the values were obtained:
Rattus norvegicus [1] = organism: Rattus norvegicus; test: Effect on GST fused rat AMPKalpha1 T172D mutant kinase
Rattus norvegicus [2] = organism: Rattus norvegicus; test: Effect on interaction between rat GST fused AMPK glycogen binding domain and glycogen at 0.5 uM
Summary of the method: (§1)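 β1 glycogen-binding domain (residues 65-182) fused to GST, expressed in E. coli BL21 and glutathione-purified. 2 µg incubated with bovine liver glycogen coupled to Sepharose in 50 mM Tris-HCl pH 7.5, 150 mM NaCl with compound. Load, supernatant and pellet anti-GST immunoblotted on infrared imager.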

Mus musculus [3] = organism: Mus musculus; test: Effect on acetyl-CoA carboxylase phosphorylation in mouse embryonic fibroblasts expressing AMPK-alpha1+/+alpha2+/+ at 100 uM upto1 hrs by Western blot
Rattus norvegicus [4] = organism: Rattus norvegicus; test: Protection against dephosphorylation of rat AMPK incubated with protein phosphatase 2Calpha at 1 uM in presence of magnesium
Summary of the method: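 Purified rat liver AMPK incubated with recombinant protein phosphatase-2Cα (9 ng) plus 5 mM MgCl2 with or without 1 µM compound; remaining AMPK activity measured. Controls lacked Mg2+ or added 200 µM AMP.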

HeLa [5] = test: Effect on AMPK activation in HeLa cells at 100 uM after 1 hr by immunoprecipitate kinase assay; type: cell-based
Summary of the method: (§2)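 HeLa cells (MEM, 10% FBS, NEAA, penicillin/streptomycin) given 100 µM compound for 1 hr, with or without STO-609 (10 µg/ml) for 1 hr beforehand. Lysates in ice-cold NP-40 buffer; AMPK activity by immunoprecipitate kinase assay and Thr-172 phosphorylation by Western blot. Means ± SEM of duplicates, representative of 2 or more experiments.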

[6] = molecular target: Serine/threonine-protein kinase pim-1 (Homo sapiens) (UniProt P11309); test: Inhibition of PIM1 at 10 uM
Summary of the method: (§3)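 Single-concentration selectivity screen at 10 µM across a 76-protein-kinase panel, assayed per earlier methods. Duplicate assays; activity expressed as % of no-compound control ± standard deviation.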

Mus musculus [7] = organism: Mus musculus; test: Effect on AMPK phosphorylation in LKB1-/- mouse longus muscle tissue at 2 mM uM by Western blot; type: tissue-based
Summary of the method: (§4)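 EDL muscle from fasted LKB1+/+ or muscle-LKB1−/− mice, incubated 1 hr at 37°C in KRB pH 7.4 with 2 mM pyruvate, gassed 95% O2/5% CO2, with 2 mM AICAR. Lysates immunoblotted with phospho-Thr172 AMPK and phospho-ACC antibodies; ECL bands quantified by CCD imaging.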

Mus musculus [8] = organism: Mus musculus; test: Effect on acetyl-CoA carboxylase phosphorylation in mouse embryonic fibroblasts expressing AMPK-alpha1+/+alpha2+/+ upto 300 uM by Western blot
Summary of the method: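 MEFs from AMPKα1+/+/α2+/+ mice (DMEM, 10% FBS, NEAA, 1 mM pyruvate, antibiotics) given compound at graded concentrations up to 300 µM for 1 h. Lysates Western blotted for phospho- and total ACC, quantified by densitometry (arbitrary units). Means ± SEM of duplicates, representative of 2 or more experiments.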

[9] = molecular target: 5'-AMP-activated protein kinase catalytic subunit alpha-1 (Rattus norvegicus) (UniProt P54645); test: Effect on GST fused rat AMPKalpha1 (1-333) kinase activation in presence of recombinant CaMKKbeta by Western blot
Summary of the method: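 GST fusions of rat AMPKα1 kinase domain, with or without the autoinhibitory region, made in bacteria and glutathione-Sepharose purified. Pre-incubated with MgATP with or without recombinant human CaMKKβ to phosphorylate Thr-172. Activity then measured with or without 1 µM compound, or samples Western blotted with anti-GST and anti-pT172.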

Mus musculus [10] = organism: Mus musculus; test: Effect on AMPK phosphorylation in wild type LKB1+/+ mouse longus muscle tissue at 100 uM by Western blot; type: tissue-based
Summary of the method: (§5)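 Extensor digitorum longus from overnight-fasted LKB1+/+ or muscle-specific LKB1−/− mice, mounted and incubated 1 hr at 37°C in KRB (pH 7.4, 2 mM pyruvate, gassed 95% O2/5% CO2) with compound (stock in DMSO); controls 0.1% DMSO. Muscles snap-frozen; lysates Western blotted for pT172 AMPK and pACC.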

HeLa [11] = test: Effect on AMPK phosphorylation in HeLa cells at 100 uM after 1 hr by immunoprecipitate kinase assay; type: cell-based; summary of the method: as §2
Mus musculus [12] = organism: Mus musculus; test: Effect on acetyl-CoA carboxylase phosphorylation in wild type LKB1+/+ mouse longus muscle tissue at 100 uM by Western blot; type: tissue-based; summary of the method: as §5
Mus musculus [13] = organism: Mus musculus; test: Effect on acetyl-CoA carboxylase phosphorylation in LKB1-/-mouse longus muscle tissue at 100 uM by Western blot; type: tissue-based; summary of the method: as §5
Mus musculus [14] = organism: Mus musculus; test: Effect on acetyl-CoA carboxylase phosphorylation in LKB1-/-mouse longus muscle tissue at 2 mM uM by Western blot; type: tissue-based; summary of the method: as §4
Rattus norvegicus [15] = organism: Rattus norvegicus; test: Effect on interaction between rat GST fused AMPK glycogen binding domain and glycogen at 5 uM; summary of the method: as §1
Mus musculus [16] = organism: Mus musculus; test: Effect on acetyl-CoA carboxylase phosphorylation in mouse embryonic fibroblasts expressing AMPK-alpha1+/+alpha2+/+ at 100 uM after 15 mins by Western blot
HeLa [17] = test: Effect on acetyl-CoA carboxylase phosphorylation in HeLa cells at 100 uM after 1 hr by densitometry; type: cell-based
Summary of the method: (§6)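 HeLa cells exposed to 100 µM compound for 1 hr, with or without a 1 hr pretreatment with STO-609 (10 µg/ml). Lysates Western blotted for phospho-ACC, quantified by densitometry in arbitrary units. Means ± SEM of duplicates; 2 or more experiments.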

[18] = molecular target: 5'-AMP-activated protein kinase catalytic subunit alpha-1 (Rattus norvegicus) (UniProt P54645); test: Activation of rat AMPK alpha-1-alpha-2beta-1-gamma-1 kinase upto 5 uM in presence of saturating concentration of 200 uM AMP
Mus musculus [19] = organism: Mus musculus; test: Increase in acetyl-CoA carboxylase phosphorylation in TAK1-/- mouse embryonic fibroblast at 100 uM after 1 hr by densitometry
Summary of the method: (§7)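 TAK1+/+ and TAK1−/− MEFs treated with 100 µM compound for 1 hr; lysates Western blotted and ACC phosphorylation quantified by densitometry in arbitrary units. Means ± SEM of duplicates, representative of 2 or more experiments.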

[20] = molecular target: Serine/threonine-protein kinase pim-3 (Homo sapiens) (UniProt Q86V86); test: Inhibition of PIM3 at 10 uM; summary of the method: as §3
Hepatocyte = test: Effect on acetyl-CoA carboxylase phosphorylation in wild type AMPK expressing mouse AMPK-alpha1+/+alpha2+/+ primary hepatocytes upto 200 uM after 4 hrs by Western blot; type: cell-based
Summary of the method: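 Primary hepatocytes from AMPKα1+/+α2+/+ mice exposed to compound concentrations up to 200 µM for 4 hr. Lysates immunoblotted with phosphospecific and total ACC antibodies.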

HeLa [21] = test: Effect on AMPK phosphorylation in HeLa cells at 100 uM after 1 hr by immunoprecipitate kinase assay
HeLa [22] = test: Reduction of acetyl-CoA carboxylase phosphorylation in HeLa cells at 100 uM after 1 hr in presence of STO-609 by densitometry; type: cell-based; summary of the method: as §6
Mus musculus [23] = organism: Mus musculus; test: Effect on acetyl-CoA carboxylase phosphorylation in wild type LKB1+/+ mouse longus muscle tissue at 2 mM uM by Western blot; type: tissue-based; summary of the method: as §4
HeLa [24] = test: Reduction of AMPK phosphorylation in HeLa cells at 100 uM after 1 hr in presence of STO-609 by immunoprecipitate kinase assay; type: cell-based; summary of the method: as §2
Mus musculus [25] = organism: Mus musculus; test: Effect on AMPK phosphorylation in wild type LKB1+/+ mouse longus muscle tissue at 2 mM uM by Western blot; type: tissue-based; summary of the method: as §4
Mus musculus [26] = organism: Mus musculus; test: Effect on AMPK phosphorylation in LKB1-/- mouse longus muscle tissue at 100 uM by Western blot; type: tissue-based; summary of the method: as §5
Mus musculus [27] = organism: Mus musculus; test: Increase in acetyl-CoA carboxylase phosphorylation in TAK1+/+ mouse embryonic fibroblast at 100 uM after 1 hr by densitometry; summary of the method: as §7
HeLa [28] = test: Reduction of AMPK activation in HeLa cells at 100 uM after 1 hr in presence of STO-609 by immunoprecipitate kinase assay; type: cell-based; summary of the method: as §2
Mus musculus [29] = organism: Mus musculus; test: Effect on acetyl-CoA carboxylase phosphorylation in mouse embryonic fibroblasts expressing AMPK-alpha1+/+alpha2+/+ upto 300 uM after 4 hrs by Western blot
HeLa [30] = test: Effect on acetyl-CoA carboxylase phosphorylation in HeLa cells at 1 uM after 5 mins by densitometry; type: cell-based
Summary of the method: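 HeLa cells grown in MEM with 10% FBS, NEAA and antibiotics. Cells were exposed for 5 min, with or without 1 h STO-609 (10 µg/ml) pretreatment, then lysed in NP-40 buffer. Lysates (10-30 µg protein) were Western blotted for phospho-ACC with ECL detection, and densitometry was given in arbitrary units. Means ± SEM of duplicates, representative of 2 or more experiments.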

HeLa [31] = test: Effect on AMPK activation in HeLa cells at 1 uM after 5 mins by immunoprecipitate kinase assay; type: cell-based
Summary of the method: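 HeLa cells grown in Minimum Essential Eagle's Medium with 10% FBS, NEAA, penicillin and streptomycin. Cells were exposed for 5 min, with or without 1 h pretreatment with STO-609 (10 µg/ml). They were lysed in ice-cold NP-40 buffer, and AMPK activity was measured by immunoprecipitate kinase assay. Means ± SEM of duplicates, representative of 2 or more experiments.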

Chain of 5'-AMP-activated protein kinase catalytic subunit alpha-1 (Rattus norvegicus) (P54645 whole entry, the tested form may be a part): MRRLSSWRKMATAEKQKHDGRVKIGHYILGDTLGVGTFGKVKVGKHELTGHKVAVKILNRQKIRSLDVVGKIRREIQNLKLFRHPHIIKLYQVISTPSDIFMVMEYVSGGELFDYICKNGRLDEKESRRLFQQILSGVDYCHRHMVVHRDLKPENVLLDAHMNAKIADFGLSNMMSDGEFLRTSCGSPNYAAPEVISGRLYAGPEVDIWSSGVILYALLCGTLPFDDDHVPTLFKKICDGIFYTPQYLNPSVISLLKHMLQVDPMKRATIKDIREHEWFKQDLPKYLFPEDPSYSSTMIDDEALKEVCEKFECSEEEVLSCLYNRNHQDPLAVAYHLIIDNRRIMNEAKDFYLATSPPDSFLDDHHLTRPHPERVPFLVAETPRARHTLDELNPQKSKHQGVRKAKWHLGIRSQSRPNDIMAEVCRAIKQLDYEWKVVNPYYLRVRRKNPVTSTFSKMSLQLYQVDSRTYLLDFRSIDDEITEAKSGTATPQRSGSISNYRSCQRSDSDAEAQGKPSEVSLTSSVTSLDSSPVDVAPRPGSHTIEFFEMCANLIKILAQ
Chain of Serine/threonine-protein kinase pim-1 (Homo sapiens) (P11309 whole entry, looked up): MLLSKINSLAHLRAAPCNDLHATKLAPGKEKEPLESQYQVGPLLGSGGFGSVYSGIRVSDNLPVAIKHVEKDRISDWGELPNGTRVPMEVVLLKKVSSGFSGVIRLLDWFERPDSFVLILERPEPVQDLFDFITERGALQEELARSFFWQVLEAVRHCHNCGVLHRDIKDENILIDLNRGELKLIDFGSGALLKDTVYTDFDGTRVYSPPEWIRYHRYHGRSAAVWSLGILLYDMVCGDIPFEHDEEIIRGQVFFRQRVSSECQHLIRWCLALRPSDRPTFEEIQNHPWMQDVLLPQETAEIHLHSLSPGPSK

Activity (Rattus norvegicus [1]): inactive
Activity (Rattus norvegicus [2]): inactive
Activity (Mus musculus [3]): Active
Activity (Rattus norvegicus [4]): Active
inhibition [6]: > 50%
Activity (Mus musculus [8]): Active
Activity [9]: inactive
Activity (Rattus norvegicus [15]): inactive
Activity (Mus musculus [16]): Active
Activity [18]: 1.4
Activity (Mus musculus [19]): Active
inhibition [20]: > 50%
Activity (Mus musculus [27]): Active
Structure (SMILES): N#Cc1c(O)c2c(-c3ccc(-c4ccccc4O)cc3)csc2[nH]c1=O
Activity (HeLa [5]): Active
Activity (Mus musculus [7]): inactive
Activity (Mus musculus [10]): Active
Activity (HeLa [11]): Active
Activity (Mus musculus [12]): Active
Activity (Mus musculus [13]): inactive
Activity (Mus musculus [14]): inactive
Activity (HeLa [17]): Active
Activity (Hepatocyte): Active
Activity (HeLa [21]): Active
Activity (HeLa [22]): Active
Activity (Mus musculus [23]): Active
Activity (HeLa [24]): Active
Activity (Mus musculus [25]): Active
Activity (Mus musculus [26]): inactive
Activity (HeLa [28]): Active

Structure (SMILES): NC(=O)c1ncn([C@@H]2O[C@H](COP(=O)(O)O)[C@@H](O)[C@H]2O)c1N
Activity (Mus musculus [29]): Active

Structure (SMILES): CC(O)[C@]1(C)CC[C@H]([C@]2(C)CC[C@@H](C[C@H](O)[C@H](C)[C@H](O)[C@H](C)/C=C/C[C@@H](C)C[C@@H](C)/C(O)=C/C(=O)[C@@H](C)C[C@@H](C)C[C@H](C)CCC(=O)O)O2)O1 (single isomer, unassigned)
Activity (HeLa [30]): Active
Activity (HeLa [31]): Active
